Source: PubChem BioAssay
The list is not random: actives were taken first. Their share in the collection is about 1.5%.
FLuc inh counter: counter-screen for luciferase assay inhibitors: firefly luciferase inhibition; 1.5% of 200,000 active; inhibition, % at 10 µM; ATPLite firefly luciferase biochemical luminescence, 10 min;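 active = inhibition above about 50% when tested at 10 µM, limit read from the data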
Target sequence (P08659 whole entry, looked up): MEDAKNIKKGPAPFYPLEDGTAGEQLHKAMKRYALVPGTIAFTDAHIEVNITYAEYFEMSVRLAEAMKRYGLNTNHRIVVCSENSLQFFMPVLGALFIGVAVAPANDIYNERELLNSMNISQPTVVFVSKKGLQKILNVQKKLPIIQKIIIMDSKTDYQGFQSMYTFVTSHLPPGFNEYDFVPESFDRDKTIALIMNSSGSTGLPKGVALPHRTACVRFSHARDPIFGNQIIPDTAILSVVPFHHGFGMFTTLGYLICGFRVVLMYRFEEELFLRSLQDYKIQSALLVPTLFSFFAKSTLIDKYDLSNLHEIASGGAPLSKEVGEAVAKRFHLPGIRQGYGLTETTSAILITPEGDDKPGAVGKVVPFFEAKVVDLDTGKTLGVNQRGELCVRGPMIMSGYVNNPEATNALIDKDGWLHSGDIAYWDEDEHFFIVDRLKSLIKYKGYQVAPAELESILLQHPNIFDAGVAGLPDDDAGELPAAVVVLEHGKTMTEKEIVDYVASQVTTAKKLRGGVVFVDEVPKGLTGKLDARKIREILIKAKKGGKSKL
FLuc act counter: affects firefly luciferase, flagging false hits in luciferase stimulation screens. P08659. ATPlite luciferase biochemical, luminescence, 10 min; 0 = ATP-free wells, 1 = DMSO control. activation factor at 10 µM. 200,000 tested, under 10 active;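 active = luciferase activation factor, scaled between plate controls, of at least 2 with compound at 10 µM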
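Material: Luciferase/luciferin reagent mix | Doses: Test compounds dosed from 2 mM stocks in 100% DMSO | Timing: 10 min incubation after luciferase reagent addition, room temperature | Measured by: Luminescence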
PPC-1+TRAIL kill: compounds killing PPC-1 cancer cells with TRAIL present (potentiator screen, no TRAIL-free arm); PPC-1 cells + TRAIL, ATPLite viability luminescence; cell killing (% activity), % at 4 µM or 5 µM; 0.41% of 220,000 active; AID 1443;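 active = cell killing above 50% in the first pass at 4 µM, then a duplicate retest at 5 µM averaging 50% or more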;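 note: plate controls were cells with TRAIL plus DMSO for no effect and medium-only wells lacking cells for full effect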
C8 TRAIL sens: caspase-8 TRAIL sensitization. NB7+C8 cells + TRAIL, ATPlite viability luminescence. inhibition (viability loss, TRAIL sensitization), % at 10 µM. 1% of 360,000 active;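 active = compounds causing at least 50% loss of cell viability in the single-dose screen, relative to plate controls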
* hit, by the source's call; x = not tested or not shown.

SMILES	FLuc inh counter	FLuc act counter	PPC-1+TRAIL kill	C8 TRAIL sens
CCS(=O)(=O)Nc1cccc(-c2nc3cccnc3s2)c1	x	x	-6	-19
COc1ccc(/C=C/C(=O)c2ccc([N+](=O)[O-])o2)cc1	x	x	x	51*
COc1ccc(CNc2nc(SCC(=O)NCc3ccco3)nc3ccccc23)cc1	-3	1	24	-12
COc1ccc(-c2noc(-c3cc(C)cc(C)c3)n2)cc1OC	-6	1.1	22	-9
COc1ccc(/C=C/C(=O)OCC(=O)NCCCc2ccccc2)cc1OC	x	x	x	16
COc1ccc(NC(=S)Nc2cccnc2)c(OC)c1	0	1	10	0
O=C(N/N=C/C1CCCCC1)c1cc(Cl)ccc1O	50*	0.5	11	-17
O=C(CC(Nc1ccc(Cl)cc1)C(=O)O)c1ccccc1 (centres undefined)	69*	0.3	44	62*
COc1ccc(CC2=C(O)c3ccccc3C(=O)C2=O)cc1	x	x	x	-3
COc1cccc(-n2c(SCC(=O)NC(C)(C)C)nnc2-c2ccoc2C)c1	-2	1	-7	-1
Cc1nn(C(=O)c2ccc3c(c2)OCO3)c(N)c1-c1ccccc1	80*	0.2	6	4
COc1ccc(-c2csc(C(O)c3ccc(F)c(OC)c3)n2)cn1 (centres undefined)	x	x	x	-8
O=C(/C=C/c1ccco1)N1CCc2ccccc21	82*	0.2	36	50
COc1ccc2c(c1OC)C(=O)OC2Nc1nc(-c2ccc(-c3ccccc3)cc2)cs1 (centres undefined)	74*	0.3	36	62*
O=C(COC(=O)/C=C/c1ccccc1[N+](=O)[O-])NC1CC1	-6	1.1	1	-8
FC(F)(F)c1ccc(/C=N/NC(=S)NC2CCCCC2)cc1	-3	1	6	2
CC(NC(=O)c1ccco1)C1COc2ccccc2O1 (centres undefined)	-6	1.1	4	-17
Cc1ccc(NC(=O)CN(C)C(=O)CCC(=O)N2CCOCC2)cc1	x	x	x	-3
CN1CCN(c2ccc(NC(=O)c3ccco3)cc2Cl)CC1	x	x	x	30
O=[N+]([O-])c1cccc(C=NNc2ccc3ccccc3n2)c1O	x	x	x	57*
O=C(N/N=C/c1ccc(O)c(O)c1)N/N=C/c1ccc(O)c(O)c1	x	x	x	55*
O=C(Nc1ccc2c(c1)CCC2)c1ccccc1	62*	0.4	30	41
CCCCCOc1ccc(CSC(=N)N)cc1[N+](=O)[O-]	-1	1	13	6
CCn1cc(Cl)c(C(=O)Nc2cccc(C(F)(F)F)c2)n1	1	1	17	-1
COc1ccc(-c2cc3c(=O)n(CC(=O)N4CCN(C)CC4)ncn3n2)cc1	x	x	x	59*
SMILES	FLuc inh counter	FLuc act counter	PPC-1+TRAIL kill	C8 TRAIL sens
O=c1c(-c2ccc3c(c2)OCCO3)coc2cc(OC3OC(CO)C(O)C(O)C3O)ccc12 (centres undefined)	x	x	14	54*
O=[N+]([O-])c1cc(S(=O)(=O)N2CCCC2)ccc1O	-6	1.1	9	-3
Nc1ccc2nc(-c3cccc(-c4nc5ccc(N)cc5[nH]4)c3)[nH]c2c1	x	x	x	-5
Cc1ccc(C(=O)Nc2ccc3c(c2)CCC3)o1	55*	0.4	47	33
COc1cnn(-c2ccc(F)cc2)c(=O)c1Br	0	1	18	1
O=C(Nc1ccccc1N1CCOCC1)c1ccccc1[N+](=O)[O-]	-2	1	16	-15
COc1ccc([C@H]2CC(=O)C=C(c3cccc4c3Oc3ccccc3S4)C2)cc1	x	x	x	21
COc1cccc(OC)c1C(=O)Nc1cccc(-c2ccc(N3CCOCC3)nn2)c1	x	x	x	73*
COc1ccc(N(C(=O)c2snc(C(N)=O)c2N)C(C(=O)NCc2ccccc2)c2ccc(O)cc2)cc1OC (centres undefined)	x	x	x	-2
CCCCn1c(=O)[nH]c(=O)c2c1nc(Cn1ncc(Cl)c(Cl)c1=O)n2CCC	x	x	x	95*
COc1ccc(N/C=C\C(=O)c2ccc3ccccc3c2)cc1	x	x	x	23
CCOc1cc(-c2c(C)c(CC)nc(N)c2C#N)ccc1O	-8	1.1	-10	-2
Cc1ccc(NC(=O)CN(C)CC(=O)Nc2ccc(N3CCOCC3)cc2)cc1F	3	1	19	0
COc1ccc(OC)c(NC(=O)c2c(NC(=O)CNCc3ccco3)sc3c2CCC3)c1	-4	1	-8	2
CCOC(=O)c1ccc(NC(=O)c2ccc(C)c(S(=O)(=O)N3CCOCC3)c2)cc1	-6	1.1	10	70*
COc1ccc(OC)c(-c2cc(C(=O)N/N=C(\C)c3cccnc3)c3ccccc3n2)c1	x	x	x	-4
CCOC(=O)c1cccc(NC(=O)/C=C/c2ccc3c(c2)OCO3)c1	36	0.6	33	85*
CCOc1ccc(-c2nnc(-c3ccc(OC)cc3)o2)cc1	5	1	15	-3
